This is an account of results in ChEMBL document CHEMBL4765370, “Design, synthesis, and biological evaluation of aryl piperazines with potential as antidiabetic agents via the stimulation of glucose uptake and inhibition of NADH:ubiquinone oxidoreductase” (Eur J Med Chem, 2020).

By half-life is commonly meant how long it takes for the measured level to halve. Low readings indicate fast loss, high ones slow loss. Usually inhibition stands for the drop in the measured response relative to a control, in per cent. As a reminder, the AUC is the area under the concentration-time curve, a measure of exposure. The low end stands for low exposure, the high end for high exposure. By AUC(0-t) is commonly meant exposure summed from dosing to a finite time, without extrapolation to infinity. The term Tmax denotes the time at which the peak concentration occurs. The microsomal CLint is the capacity of the preparation to metabolise the compound, expressed as a volume cleared per time. Lower therefore signals greater metabolic stability. As a reminder, the efflux ratio is the permeability from basolateral to apical divided by that in the opposite direction, in the common usage. As a reminder, the AUC(0-inf) is the area under the concentration-time curve extrapolated to infinity. A high value points to high exposure. For orientation: Cmax means the peak of the concentration-time curve.

A short description of series [1]: Half life in human hepatocytes at 1 uM up to 120 mins by HPLC-MS/MS analysis. It is filed as ADME, cell-based, Hepatocyte.
The next series deals with CYP3A4 (Homo sapiens, UniProt P08684). The experiment in a line: Inhibition of human CYP3A4 using fluorogenic substrate incubated for 60 mins in presence of NADPH by fluorescence assay relative to control. It is filed as ADME. The following applies: probe fluorogenic substrate. In a few lines: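 Baculosomes each expressing a single cDNA-derived human P450 isozyme were incubated with compound at 10 µM, a fluorogenic substrate and NADPH. Incubation was at 37 °C for at least 60 min before fluorescence was read, n = 3.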

The nature of series [2]: AUCall in C57 Black mouse brain at 10 mg/kg, iv. It is filed as ADME, organism-based. Also on record: dose 10 mg/kg. Put shortly:
(§1)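 Male C57BL/6 mice were given a single 10 mg/kg dose either intravenously or orally. The oral and IV solutions were formulated in 10% DMSO, 10% cremaphor and 80% saline. Concentrations in plasma and in the tissues collected were determined after dosing, with n = 3 per route. Values are given as mean ± SEM.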

Series [3] can be described thus: Half life in C57 Black mouse spleen at 10 mg/kg, iv. It is filed as ADME, organism-based. In a few lines: (§2)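 Male C57BL/6 mice (n = 3) dosed at 10 mg/kg by IV or oral (PO) route. Dosing solutions were formulated in 10% DMSO, 10% cremaphor and 80% saline. Compound levels were measured in plasma and tissues over time, and values are given as mean ± SEM.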
The nature of series [4]: AUClast in C57 Black mouse kidney at 10 mg/kg, po. It is filed as ADME, organism-based. Also on record: time 0 - last, route oral, dose 10 mg/kg. In a few lines:
as §1

The nature of series [5]: Tmax in C57 Black mouse brain at 10 mg/kg, po. It is filed as ADME, organism-based. Put shortly:
as §2

Series [6] is described as follows: Intrinsic clearance in mouse microsomes at 1 uM up to 120 mins by HPLC/MS-MS analysis. It is filed as ADME, Microsome.
A short description of series [7]: AUClast in C57 Black mouse spleen at 10 mg/kg, po. It is filed as ADME, organism-based. Also on record: time 0 - last, route oral, dose 10 mg/kg. Put shortly: as §1
A short description of series [8]: AUCall in C57 Black mouse plasma at 10 mg/kg, iv. Format: ADME, organism-based. Also on record: dose 10 mg/kg. Put shortly:
as §1

The nature of series [9]: Efflux ratio of apparent permeability in MDCK-MDR1 cells at 10 uM after 30 mins by LC-MS/MS analysis. It is filed as ADME, cell-based, Canis lupus familiaris. To be noted: dog. Put shortly:
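hMDR1-MDCK monolayers on filters; compound at 10 µM final in DMEM (from 10 mM DMSO stock) with 10 µM propranolol internal standard in donor. Transfer measured apical-to-basolateral and basolateral-to-apical over 30 min; receiver samples by LC-MS/MS; n = 3.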

A short description of series [10]: Tmax in C57 Black mouse liver at 10 mg/kg, po. Format: ADME, organism-based. In a few lines: as §2
Series [11] in a line: AUCinfinity in C57 Black mouse plasma at 10 mg/kg, iv. It is filed as ADME, organism-based. The arrangement: route intravenous, time infinity, dose 10 mg/kg. The following applies: in vivo. Put shortly:
as §1

Series [12] in a line: AUClast in C57 Black mouse kidney at 10 mg/kg, iv. Format: ADME, organism-based. Also on record: route intravenous, time 0 - last, dose 10 mg/kg. In a few lines: as §1
Series [13] is described as follows: Tmax in C57 Black mouse brain at 10 mg/kg, iv. It is filed as ADME, organism-based. In a few lines:
as §2

Series [14] can be described thus: Intrinsic clearance in mouse hepatocytes at 1 uM up to 120 mins by HPLC-MS/MS analysis. It is filed as ADME, cell-based, Hepatocyte. The following applies: 2 h.
Series [15] is described as follows: AUCinfinity in C57 Black mouse liver at 10 mg/kg, po. It is filed as ADME, organism-based. Also on record: time infinity, route oral, dose 10 mg/kg. Put shortly:
as §1

Series [16] is described as follows: Half life in C57 Black mouse plasma at 10 mg/kg, po. Format: ADME, organism-based. Put shortly:
as §2

Series [17] in a line: AUCinfinity in C57 Black mouse brain at 10 mg/kg, iv. Also on record: time infinity, route intravenous, dose 10 mg/kg. It is filed as ADME, organism-based. In a few lines:
as §1

Series [18] is described as follows: Cmax in C57 Black mouse spleen at 10 mg/kg, iv. Also on record: route intravenous, dose 10 mg/kg. It is filed as ADME, organism-based. Put shortly:
as §1

CYP3A4, sequence (P08684 whole entry): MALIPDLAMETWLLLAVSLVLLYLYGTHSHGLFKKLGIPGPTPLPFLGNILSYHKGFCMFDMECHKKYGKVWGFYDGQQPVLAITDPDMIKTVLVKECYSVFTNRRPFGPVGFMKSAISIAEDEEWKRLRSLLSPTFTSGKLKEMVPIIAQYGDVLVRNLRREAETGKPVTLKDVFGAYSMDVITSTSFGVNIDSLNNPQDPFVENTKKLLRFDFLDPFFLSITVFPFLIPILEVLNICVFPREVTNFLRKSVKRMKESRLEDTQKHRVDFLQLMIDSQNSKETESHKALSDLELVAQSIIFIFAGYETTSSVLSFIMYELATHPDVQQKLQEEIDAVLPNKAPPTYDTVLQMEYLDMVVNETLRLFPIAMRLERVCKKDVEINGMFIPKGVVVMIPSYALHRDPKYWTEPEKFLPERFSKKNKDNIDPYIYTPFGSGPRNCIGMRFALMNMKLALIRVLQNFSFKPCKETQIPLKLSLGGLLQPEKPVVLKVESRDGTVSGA

Consider `O=C(CCCc1cccs1)N1CCN(c2ccc(C(F)(F)F)cc2)CC1`, for which the half-life at 1 µM in series [1] was 3 min. In addition, the inhibition at 1 h at CYP3A4 stood at 80.2%. Further, the results for the exposure (AUC) in series [2], in series [8] and in [11] were 246 ng·h/mL, 240 ng·h/mL and 244 ng·h/mL, respectively. Further, the half-life in [3] is 66 min; in series [16], 45.6 min. Besides, the AUC(0-t) in series [4] stood at 1220 ng·h/mL; in [7], 1260 ng·h/mL; in series [12], 320 ng·h/mL. Also, the figures for the Tmax in series [5], in series [10] and in [13] were 15 min, 15 min and 1.8 min, respectively. For the same molecule, the intrinsic metabolic clearance (microsomal CLint) at 1 µM in series [6] is 226 µL/min/mg. The efflux ratio at 0.5 h, 10 µM in series [9] was 0.9. Further, the CLH in series [14] turned out to be 8 µL/min. The area under the curve AUC(0-inf) in [15] turned out to be 4090 ng·h/mL; in series [17], 253 ng·h/mL. This molecule returned a peak concentration (Cmax) in [18] of 587 ng/mL.
